What all share (format): functional, organism-based
Experiment [1] deals with Acanthamoeba castellanii. Briefly: Anti-amoebic activity against Acanthamoeba castellanii ATCC 30010 cyst assessed as inhibition of excystation at 10 uM incubated for 72 hrs by crystal violet staining based assay.
Experiment [2] concerns Acanthamoeba castellanii. Briefly: Anti-amoebic activity against Acanthamoeba castellanii ATCC 30010 cyst assessed as reduction in cyst survival at […] incubated for 24 to 72 hrs by crystal violet staining based assay. Particulars: time 24-72 hrs. An outline of the steps: (§1)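 Cyst survival: after 24, 48 or 72 h of inhibitor exposure of 1000 cells per well in PYG, the medium-inhibitor solution was moved to a new plate and topped up with fresh medium. It was then incubated 5 days at +25 °C so cysts could excyst. Wells were fixed with methanol, stained with 0.1% crystal violet, eluted with 10% acetic acid and read at 590 nm. Unpaired t-test versus control at 72 h.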

Experiment [3] deals with Acanthamoeba castellanii. The experiment in a line: Anti-amoebic activity against Acanthamoeba castellanii ATCC 30010 trophozoites assessed as reduction in amoebic growth at 100 nM incubated for 24 to 72 hrs by crystal violet staining based assay. Particulars: time 24-72 hrs. An outline of the steps: (§2)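 Trophozoites scraped from an axenic PYG culture at +25 °C were plated at 1000 cells per well with an inhibitor dilution series in PYG medium, with a separate plate for each time point (24, 48, 72 h). Cells were fixed with methanol, stained with 0.1% crystal violet, dissolved in 10% acetic acid and read at 590 nm. Two experiments, 6–15 wells per concentration; unpaired t-test versus control at 72 h.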

The subject of experiment [4] is Acanthamoeba castellanii. The experiment in a line: Anti-amoebic activity against Acanthamoeba castellanii ATCC 30010 trophozoites assessed as reduction in amoebic growth at 1 to 100 uM incubated for 24 to 72 hrs by crystal violet staining based assay. Particulars: dose 1-100 µM, time 24-72 hrs. An outline of the steps:
as §2

Experiment [5] deals with Acanthamoeba castellanii. Briefly: Anti-amoebic activity against Acanthamoeba castellanii ATCC 30010 cyst assessed as inhibition of excystation at >= 10 uM incubated for 72 hrs by crystal violet staining based assay.
For experiment [6], the system named is Acanthamoeba castellanii. Briefly: Anti-amoebic activity against Acanthamoeba castellanii ATCC 30010 trophozoites assessed as reduction in amoebic growth at 1 to 100 nM incubated for 24 to 72 hrs by crystal violet staining based assay. Particulars: dose 1-100 nM, time 24-72 hrs. An outline of the steps:
as §2

Experiment [7] concerns Acanthamoeba castellanii. The experiment in a line: Anti-amoebic activity against Acanthamoeba castellanii ATCC 30010 trophozoites assessed as reduction in amoebic growth at 15.6 uM incubated for 24 to 72 hrs by crystal violet staining based assay. As to conditions: time 24-72 hrs. An outline of the steps: as §2
Experiment [8] has as its system Acanthamoeba castellanii. The experiment in a line: Anti-amoebic activity against Acanthamoeba castellanii ATCC 30010 cyst assessed as reduction in cyst survival at 7.81 to 250 uM incubated for 24 to 72 hrs by crystal violet staining based assay. As to conditions: dose 7.81-250 µM, time 24-72 hrs. An outline of the steps:
as §1

In experiment [9] the test system is Acanthamoeba castellanii. The experiment in a line: Anti-amoebic activity against Acanthamoeba castellanii ATCC 30010 cyst assessed as reduction in cyst survival at >= 500 uM incubated for 24 to 72 hrs by crystal violet staining based assay. Particulars: time 24-72 hrs. In short, it runs like this: as §1
In experiment [10] the test system is Acanthamoeba castellanii. Briefly: Anti-amoebic activity against Acanthamoeba castellanii ATCC 30010 cyst assessed as inhibition of excystation at >= 62.5 uM incubated for 72 hrs by crystal violet staining based assay.
For experiment [11], the system named is Acanthamoeba castellanii. Briefly: Anti-amoebic activity against Acanthamoeba castellanii ATCC 30010 cyst assessed as inhibition of excystation at 188 nM incubated for 72 hrs by crystal violet staining based assay.
Experiment [12] deals with Acanthamoeba castellanii. The experiment in a line: Anti-amoebic activity against Acanthamoeba castellanii ATCC 30010 cyst assessed as reduction in cyst survival at 9.38 uM incubated for 24 to 72 hrs by crystal violet staining based assay. As to conditions: time 24-72 hrs. An outline of the steps: as §1
In experiment [13] the test system is Acanthamoeba castellanii. Briefly: Anti-amoebic activity against Acanthamoeba castellanii ATCC 30010 trophozoites assessed as reduction in amoebic growth at 938 nM incubated for 24 to 72 hrs by crystal violet staining based assay. Particulars: time 24-72 hrs. An outline of the steps:
as §2

Experiment [14] has as its system Acanthamoeba castellanii. The experiment in a line: Anti-amoebic activity against Acanthamoeba castellanii ATCC 30010 trophozoites assessed as reduction in amoebic growth at 100 uM incubated for 24 to 72 hrs by crystal violet staining based assay. As to conditions: time 24-72 hrs. In short, it runs like this: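 Trophozoites scraped from steady-state PYG culture, 1000 cells per well in inhibitor-containing PYG, +25 °C, separate plates read at 24, 48, 72 h. Methanol fix, 0.1% crystal violet, 10% acetic acid elution, A590. Two experiments, ≥3 wells each. Unpaired t-test vs drug-free control at 72 h.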

Experiment [15] deals with Acanthamoeba castellanii. Briefly: Anti-amoebic activity against Acanthamoeba castellanii ATCC 30010 cyst assessed as inhibition of excystation at 100 uM incubated for 72 hrs by crystal violet staining based assay. In short, it runs like this:
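Axenic culture in PYG medium at +25 °C, grown past peak density to induce encystment; 1000 cysts per well added to inhibitor diluted in PYG, incubated 72 h at +25 °C. Methanol fix, 0.1% crystal violet stain (remaining cysts washed off), dissolve in 10% acetic acid, absorbance 590 nm. Unpaired t-test vs drug-free control; 6 replicates.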

The subject of experiment [16] is Acanthamoeba castellanii. Briefly: Anti-amoebic activity against Acanthamoeba castellanii ATCC 30010 cyst assessed as reduction in cyst survival at 1 mM incubated for 24 to 72 hrs by crystal violet staining based assay. As to conditions: time 24-72 hrs. An outline of the steps:
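Scraped PYG-grown cells, 1000 per well, exposed 24, 48 or 72 h at +25 °C. Medium-inhibitor solution then moved to new plates, topped with fresh medium, and held 5 days at +25 °C to allow excystation. Methanol fix, 0.1% crystal violet, 10% acetic acid, A590. Unpaired t-test vs control at 72 h.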

The source made the active and inactive calls. No cut-off for these calls is given here.

Regarding `CCN[C@H]1C[C@H](C)S(=O)(=O)c2sc(S(N)(=O)=O)cc21`, the outcome in experiment [1], in experiment [2] and in experiment [3] was Active.
As for `CCN[C@H]1CN(CCCOC)S(=O)(=O)c2sc(S(N)(=O)=O)cc21`, the outcome in [4] and in experiment [6] was inactive. In addition, the outcome in [5] was Active.
As for `NN1CCN(NC(=S)S)CC1`, the result in experiment [7], in [9] and in [10] was Active. For the same molecule, in [8], the outcome was inactive.
As for `CCOc1ccc2nc(S(N)(=O)=O)sc2c1`, the result in experiment [11], in experiment [12] and in [13] was Active.
Regarding `CC(=O)Nc1nnc(S(N)(=O)=O)s1`, the outcome in experiment [14], in [15] and in experiment [16] was Active.
